The record followed here is ChEMBL document CHEMBL1157105, “Semisynthesis of natural flavones inhibiting tubulin polymerization, from hesperidin” (J Nat Prod, 2010).

Assay [1] is filed under the species Ovis aries. Kind of assay: Inhibition of sheep brain tubulin polymerization at 2.5 mM after 15 mins by turbidimetry. The gist of the method:
(§1)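 Sheep brain microtubule protein purified by two 37 °C/0 °C assembly–disassembly cycles in 100 mM MES pH 6.6, 1 mM EGTA, 0.5 mM MgCl2. Compound in DMSO (1 µL) added to 150 µL microtubule solution, then incubated 37 °C 10 min and 0 °C 5 min. Polymerization rate read by turbidity at 350 nm. Reported as % inhibition at ~2.5 × 10^-3 M or IC50; deoxypodophyllotoxin reference, ratio IC50 compound/IC50 DPPT.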

Assay [2] concerns KB. The experiment in a line: Cytotoxicity against human KB cells at 1 uM after 72 hrs by MTS assay. (In general: Tetrazolium dyes change colour on reduction, which living cells bring about.)
The subject of assay [3] is KB. Kind of assay: Cytotoxicity against human KB cells after 72 hrs by MTS assay. In kind it is functional, cell-based. The gist of the method:
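KB cells grown in D-MEM with 10% fetal calf serum under 5% CO2. Seeded at 600 cells/well and dosed 24 h later with DMSO solutions from 0.5 nM to 10 µM (1% DMSO final; vehicle controls). After 72 h, MTS added for 3 h at 37 °C and A490 read, in triplicate. % inhibition = (1 − OD treated/OD control) × 100; IC50 derived.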

Assay [4] concerns HL-60. The experiment in a line: Induction of apoptosis in human HL60 cells assessed as increase in caspase 3/7 activation at 50 nM after 48 hrs by fluorescence assay relative to control. Format: functional. The gist of the method:
(§2)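 HL60 cells grown in complete RPMI, seeded at 20 000 cells/well and treated with DMSO-dissolved compound. Vehicle controls; 1 µM doxorubicine positive control. Fluorescence (ex 360/em 465 nm) followed over 3 h. Reported as fold caspase 3/7 activation over control.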

Assay [5] is filed under the species Ovis aries. Kind of assay: Ratio of compound IC50 to DPPT IC50 for sheep brain tubulin polymerization. The gist of the method:
as §1

Assay [6] concerns HL-60. The experiment in a line: Induction of apoptosis in human HL60 cells assessed as increase in caspase 3/7 activation at 500 nM after 48 hrs by fluorescence assay relative to control. In kind it is functional. The gist of the method:
as §2

A short description of assay [7]: Inhibition of sheep brain tubulin polymerization after 15 mins by turbidimetry. Set-up: species or system Ovis aries. The gist of the method:
as §1

The structures appear in SMILES notation.

For orientation: inhibition means how much of the control response was suppressed. Low readings indicate a weak effect, high ones a strong effect. Take `COc1ccc(-c2oc3c(OC)c(OC)cc(O)c3c(=O)c2OC)cc1O`: the inhibition in the assay listed under Ovis aries [1] amounted to 0%. In the assay on KB [2], this molecule had an Activity of 9%.

One may read the IC50 as the midpoint of a concentration-inhibition curve. `COc1ccc(-c2oc3c(Br)c(OC)c(Br)c(O)c3c(=O)c2OC)cc1O` yielded an inhibition in the assay listed under Ovis aries [1] of 36%. Moreover, the IC50 in the assay on KB [3] is 404 nM. In addition, the “fold change (FC)” value in the assay with HL-60 [4] amounted to 3.2.

As to `COc1cc(O)c2c(=O)c(OC)c(-c3ccc(OC)c(O)c3)oc2c1` [AYANIN], in the assay listed under Ovis aries [1], the inhibition was found to be 0%. Also, the Activity in the assay on KB [2] is on record as 3%.

As for `COc1ccc(-c2oc3cc(OC)c(OC)c(O)c3c(=O)c2OC)cc1O` [CASTICIN], the Ratio IC50 in the assay listed under Ovis aries [5] came to 6.8. Further, in the assay on HL-60 [6], the “fold change (FC)” value is 5.3. Besides, the IC50 came to 97 nM in the assay with KB [3] and 19000 nM in assay [7].

On to `COc1ccc(-c2oc3c(OC)c(OC)c(OC)c(O)c3c(=O)c2OC)cc1O`, for which the Ratio IC50 in the assay filed under Ovis aries [5] was determined as 0.46. In addition, the results for the IC50 (with KB [3]; in assay [7]) were 8 nM and 1300 nM, respectively. In addition, in the assay with HL-60 [4], the “fold change (FC)” value worked out at 6.9.

With `COc1ccc(-c2oc3c(OC)c(O)c(OC)c(O)c3c(=O)c2OC)cc1O`, the Ratio IC50 in the assay listed under Ovis aries [5] is 5. In the assay with KB [2], this molecule returned an Activity of 10%. This molecule also displayed an IC50 in assay [7] of 14000 nM.

In turn, `COc1ccc(-c2oc3c(N(C)C)c(OC)c(OC)c(O)c3c(=O)c2OC)cc1O` came in with an inhibition in the assay filed under Ovis aries [1] of 0%. In the assay on KB [2], this molecule gave an Activity of 40%.
